For twelve compounds, IC50 and Ratio results are on record in ChEMBL document CHEMBL1130143, “Probes for narcotic receptor-mediated phenomena. 25. Synthesis and evaluation of N-alkyl-substituted (alpha-piperazinylbenzyl)benzamides as novel, highly selective delta opioid receptor agonists” (J Med Chem, 1997).

Chain of Mu-type opioid receptor (P33535 whole entry): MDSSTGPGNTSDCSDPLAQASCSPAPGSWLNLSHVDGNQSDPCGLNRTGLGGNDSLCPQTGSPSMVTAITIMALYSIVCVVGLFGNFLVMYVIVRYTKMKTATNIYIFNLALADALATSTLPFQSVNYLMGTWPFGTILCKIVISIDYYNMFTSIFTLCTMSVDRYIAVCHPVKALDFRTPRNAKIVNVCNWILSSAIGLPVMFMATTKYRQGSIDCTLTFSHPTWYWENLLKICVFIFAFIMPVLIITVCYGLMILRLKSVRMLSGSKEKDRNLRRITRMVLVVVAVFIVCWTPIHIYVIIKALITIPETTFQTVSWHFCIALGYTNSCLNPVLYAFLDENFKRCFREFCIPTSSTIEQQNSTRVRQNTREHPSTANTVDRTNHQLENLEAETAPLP

The first assay concerns the target Mu-type opioid receptor (Rattus norvegicus, UniProt P33535). Briefly: Binding affinity for Opioid receptor mu 1 by the inhibition of binding of [3H]DAMGO in rat brain membranes. In kind it is cell membranes.
Settings: not given
The procedure, abridged:
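Rat brain membranes with [³H]DAMGO at 1-3 nM, incubated 4 h at 25 °C in 50 mM Tris-HCl pH 7.4 plus protease inhibitor cocktail. Nonspecific binding measured with 20 μM levallorphan. Radioligand displaced by nine drug concentrations, in two runs. Drugs diluted in 10 mM Tris-HCl pH 7.4 containing 1 mg/mL BSA. IC50 reported.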
Broadly, the IC50 is the concentration that gives 50% inhibition. Read a high IC50 as weaker potency. On to `C=CCN1C[C@H](C)N([C@H](c2ccc(C(N)=O)cc2)c2cccc(OC)c2)C[C@H]1C`, for which the IC50 is more than 2.5 µM.
Regarding `C=CCN1C[C@H](C)N([C@@H](c2ccc(C(=O)N(C)C)cc2)c2cccc(OC)c2)C[C@H]1C`, the IC50 was more than 2.5 µM.
On the same count and under the same terms, as for `C=CCN1C[C@H](C)N([C@@H](c2ccc(C(N)=O)cc2)c2cccc(OC)c2)C[C@H]1C`, the figure is more than 2.5 µM; as for `C=CCN1C[C@H](C)N([C@@H](c2ccc(C(=O)N(C(C)C)C(C)C)cc2)c2cccc(OC)c2)C[C@H]1C`, more than 2.5 µM.
Regarding `C=CCN1C[C@H](C)N([C@@H](c2ccc(C(=O)N3CCCCC3)cc2)c2cccc(OC)c2)C[C@H]1C`, the IC50 is more than 2.5 µM.
Same read-out and setting: the value for `C=CCN1C[C@H](C)N([C@@H](c2ccc(C(=O)N(CCCC)CCCC)cc2)c2cccc(OC)c2)C[C@H]1C` was more than 2.5 µM; that for `C=CCN1C[C@H](C)N([C@@H](c2ccc(C(=O)NCC)cc2)c2cccc(OC)c2)C[C@H]1C` was 0.169 µM.
The compound `C=CCN1C[C@H](C)N([C@H](c2ccc(C(=O)N(CCCC)CCCC)cc2)c2cccc(OC)c2)C[C@H]1C` yielded an IC50 of more than 2.5 µM.
Consider `C=CCN1C[C@H](C)N([C@@H](c2ccc(C(=O)N3CCCCCC3)cc2)c2cccc(OC)c2)C[C@H]1C`, for which the concentration for half-maximal inhibition (IC50) was more than 2.5 µM.
Same read-out and setting: the value for `C=CCN1C[C@H](C)N([C@H](c2ccc(C(=O)NC(C)(C)C)cc2)c2cccc(OC)c2)C[C@H]1C` was more than 2.5 µM; that for `C=CCN1C[C@H](C)N([C@@H](c2ccc(C(=O)N(CCC)CCC)cc2)c2cccc(OC)c2)C[C@H]1C` was 4.34 µM.

The next assay deals with Kappa-type opioid receptor (Cavia porcellus, UniProt P41144). As to the kind of experiment: Binding affinity for Opioid receptor kappa 1 by the inhibition of binding of [3H]U-69593 in guinea pig brain membranes. In kind it is cell membranes.
Chain of Kappa-type opioid receptor (P41144 whole entry): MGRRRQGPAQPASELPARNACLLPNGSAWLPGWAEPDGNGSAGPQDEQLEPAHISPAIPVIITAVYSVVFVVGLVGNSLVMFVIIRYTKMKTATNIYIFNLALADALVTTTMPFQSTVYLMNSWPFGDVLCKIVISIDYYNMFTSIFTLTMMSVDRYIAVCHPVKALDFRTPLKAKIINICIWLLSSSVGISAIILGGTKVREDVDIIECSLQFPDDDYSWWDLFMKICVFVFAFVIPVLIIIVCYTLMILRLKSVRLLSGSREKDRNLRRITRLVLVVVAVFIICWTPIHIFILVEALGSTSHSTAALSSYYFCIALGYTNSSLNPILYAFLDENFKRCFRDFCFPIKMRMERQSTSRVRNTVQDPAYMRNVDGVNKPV
Settings: not given
The procedure, abridged: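 Guinea pig brain membranes, first depleted of μ and δ sites by pretreatment with irreversible ligands BIT and FIT. Nonspecific binding from 1 μM U69,593. Nine concentrations, run twice. IC50 reported.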
As to `C=CCN1C[C@H](C)N([C@H](c2ccc(C(N)=O)cc2)c2cccc(OC)c2)C[C@H]1C`, the IC50 is more than 2.5 µM.
The compound `C=CCN1C[C@H](C)N([C@@H](c2ccc(C(=O)N(C)C)cc2)c2cccc(OC)c2)C[C@H]1C` returned an IC50 of more than 2.5 µM.
On the same count and under the same terms, the value for `C=CCN1C[C@H](C)N([C@@H](c2ccc(C(N)=O)cc2)c2cccc(OC)c2)C[C@H]1C` was more than 2.5 µM; that for `C=CCN1C[C@H](C)N([C@@H](c2ccc(C(=O)N(C(C)C)C(C)C)cc2)c2cccc(OC)c2)C[C@H]1C` was more than 2.5 µM.
`C=CCN1C[C@H](C)N([C@@H](c2ccc(C(=O)N3CCCCC3)cc2)c2cccc(OC)c2)C[C@H]1C` gave an IC50 of more than 10 µM.
Same read-out and setting: as for `C=CCN1C[C@H](C)N([C@H](c2ccc(C(=O)N(CC)CC)cc2)c2cccc(OC)c2)C[C@H]1C` [SNC-80], the figure is 7.07 µM.
Still for that read-out and setting: the value for `C=CCN1C[C@H](C)N([C@@H](c2ccc(C(=O)N(CCCC)CCCC)cc2)c2cccc(OC)c2)C[C@H]1C` was more than 2.5 µM.
Still for that read-out and setting: the value for `C=CCN1C[C@H](C)N([C@@H](c2ccc(C(=O)NCC)cc2)c2cccc(OC)c2)C[C@H]1C` was 1.63 µM.
Regarding `C=CCN1C[C@H](C)N([C@H](c2ccc(C(=O)N(CCCC)CCCC)cc2)c2cccc(OC)c2)C[C@H]1C`, the IC50 was more than 2.5 µM.
For `C=CCN1C[C@H](C)N([C@@H](c2ccc(C(=O)N3CCCCCC3)cc2)c2cccc(OC)c2)C[C@H]1C`, the IC50 was more than 2.5 µM.
As for `C=CCN1C[C@H](C)N([C@H](c2ccc(C(=O)NC(C)(C)C)cc2)c2cccc(OC)c2)C[C@H]1C`, the IC50 is more than 2.5 µM.
Still for that read-out and setting: the value for `C=CCN1C[C@H](C)N([C@@H](c2ccc(C(=O)N(CCC)CCC)cc2)c2cccc(OC)c2)C[C@H]1C` was more than 10 µM.

In another assay the target is Delta-type opioid receptor (Rattus norvegicus, UniProt P33533). As to the kind of experiment: Binding affinity for Opioid receptor delta 1 by the inhibition of binding of [3H]DADAL in rat brain membranes. In kind it is cell membranes.
Chain of Delta-type opioid receptor (P33533 whole entry): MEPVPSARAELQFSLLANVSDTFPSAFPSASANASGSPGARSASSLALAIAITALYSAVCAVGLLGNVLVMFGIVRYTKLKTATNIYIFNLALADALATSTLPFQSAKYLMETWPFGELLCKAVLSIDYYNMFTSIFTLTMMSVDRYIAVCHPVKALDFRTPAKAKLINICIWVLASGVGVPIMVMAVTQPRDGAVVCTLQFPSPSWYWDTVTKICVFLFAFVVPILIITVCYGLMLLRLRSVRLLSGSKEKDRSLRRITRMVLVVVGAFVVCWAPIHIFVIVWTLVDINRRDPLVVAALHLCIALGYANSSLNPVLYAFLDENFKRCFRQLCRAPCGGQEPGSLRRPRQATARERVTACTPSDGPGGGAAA
Settings: not given
The procedure, abridged:
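Rat brain membranes labelled with [³H]DADLE at 1.7-2.5 nM. Incubation 3-4 h at 25 °C in Tris-HCl pH 7.4 with 100 mM choline chloride, 3 mM MnCl₂, protease inhibitor cocktail and 100 nM DAMGO to block μ sites. Nonspecific binding defined with 20 μM levallorphan. Nine test concentrations, run twice. IC50 reported.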
As to `C=CCN1C[C@H](C)N([C@H](c2ccc(C(N)=O)cc2)c2cccc(OC)c2)C[C@H]1C`, the IC50 was determined as 0.451 µM.
`C=CCN1C[C@H](C)N([C@@H](c2ccc(C(=O)N(C)C)cc2)c2cccc(OC)c2)C[C@H]1C` yielded an IC50 of 0.234 µM.
The same measure, in the same setting: as for `C=CCN1C[C@H](C)N([C@@H](c2ccc(C(N)=O)cc2)c2cccc(OC)c2)C[C@H]1C`, the figure is 0.389 µM; as for `C=CCN1C[C@H](C)N([C@@H](c2ccc(C(=O)N(C(C)C)C(C)C)cc2)c2cccc(OC)c2)C[C@H]1C`, 0.344 µM.
On the same count and under the same terms, as for `C=CCN1C[C@H](C)N([C@@H](c2ccc(C(=O)N3CCCCC3)cc2)c2cccc(OC)c2)C[C@H]1C`, the figure is 0.45 µM.
On the same count and under the same terms, the value for `C=CCN1C[C@H](C)N([C@@H](c2ccc(C(=O)N(CCCC)CCCC)cc2)c2cccc(OC)c2)C[C@H]1C` was 0.129 µM; that for `C=CCN1C[C@H](C)N([C@@H](c2ccc(C(=O)NCC)cc2)c2cccc(OC)c2)C[C@H]1C` was 0.0344 µM.
Compound `C=CCN1C[C@H](C)N([C@H](c2ccc(C(=O)N(CCCC)CCCC)cc2)c2cccc(OC)c2)C[C@H]1C` gave an IC50 of 0.0345 µM.
Still for that read-out and setting: the value for `C=CCN1C[C@H](C)N([C@@H](c2ccc(C(=O)N3CCCCCC3)cc2)c2cccc(OC)c2)C[C@H]1C` was 0.124 µM.
Regarding `C=CCN1C[C@H](C)N([C@H](c2ccc(C(=O)NC(C)(C)C)cc2)c2cccc(OC)c2)C[C@H]1C`, the IC50 turned out to be 0.281 µM. Against the preceding compound, the IC50 is about 2.3-fold higher.
The same measure, in the same setting: the value for `C=CCN1C[C@H](C)N([C@@H](c2ccc(C(=O)N(CCC)CCC)cc2)c2cccc(OC)c2)C[C@H]1C` was 0.153 µM.

Another assay is filed under the species Cavia porcellus. As to the kind of experiment: Binding affinity ratio of kappa opioid receptor (guinea pig brain membranes) with respect to delta opioid receptor( rat brain membranes). It counts as cell membranes. The conditions noted are these: Membrane. The procedure, abridged:
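Ratio of IC50 from [³H]U69,593 binding to μ/δ-depleted guinea pig brain membranes over IC50 from [³H]DADLE binding to rat brain membranes (μ sites blocked with 100 nM DAMGO). Both assays run at 25 °C in Tris-HCl pH 7.4, nine concentrations, run twice.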
On to `C=CCN1C[C@H](C)N([C@H](c2ccc(C(N)=O)cc2)c2cccc(OC)c2)C[C@H]1C`, for which the Ratio was more than 5.5.
Regarding `C=CCN1C[C@H](C)N([C@@H](c2ccc(C(=O)N(C)C)cc2)c2cccc(OC)c2)C[C@H]1C`, the Ratio was more than 11.
Regarding `C=CCN1C[C@H](C)N([C@@H](c2ccc(C(N)=O)cc2)c2cccc(OC)c2)C[C@H]1C`, the Ratio is more than 6.4.
Still for that read-out and setting: the value for `C=CCN1C[C@H](C)N([C@@H](c2ccc(C(=O)N(C(C)C)C(C)C)cc2)c2cccc(OC)c2)C[C@H]1C` was more than 7.3.
The same measure, in the same setting: as for `C=CCN1C[C@H](C)N([C@@H](c2ccc(C(=O)N3CCCCC3)cc2)c2cccc(OC)c2)C[C@H]1C`, the figure is more than 22; as for `C=CCN1C[C@H](C)N([C@@H](c2ccc(C(=O)N(CCCC)CCCC)cc2)c2cccc(OC)c2)C[C@H]1C`, more than 5.5; as for `C=CCN1C[C@H](C)N([C@@H](c2ccc(C(=O)NCC)cc2)c2cccc(OC)c2)C[C@H]1C`, 48.
On the same count and under the same terms, the value for `C=CCN1C[C@H](C)N([C@H](c2ccc(C(=O)N(CCCC)CCCC)cc2)c2cccc(OC)c2)C[C@H]1C` was more than 71.
Regarding `C=CCN1C[C@H](C)N([C@@H](c2ccc(C(=O)N3CCCCCC3)cc2)c2cccc(OC)c2)C[C@H]1C`, the Ratio was more than 81.
Still for that read-out and setting: the value for `C=CCN1C[C@H](C)N([C@H](c2ccc(C(=O)NC(C)(C)C)cc2)c2cccc(OC)c2)C[C@H]1C` was more than 8.9.
Turning to `C=CCN1C[C@H](C)N([C@@H](c2ccc(C(=O)N(CCC)CCC)cc2)c2cccc(OC)c2)C[C@H]1C`, the Ratio was more than 65.

The next assay deals with Opioid receptors; mu & delta (Rattus norvegicus) (UniProt P33533+P33535). Briefly: Binding affinity ratio on mu opioid receptor( rat brain membranes) with respect to delta opioid receptor (rat brain membranes).
Chain of Opioid receptors; mu & delta (Rattus norvegicus) (P33533 whole entry, looked up): as the sequence (P33533 whole entry) above
Chain of Opioid receptors; mu & delta (Rattus norvegicus) (P33535 whole entry, looked up): as the sequence (P33535 whole entry) above
Settings: not given
The procedure, abridged:
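Ratio of IC50 from [³H]DAMGO binding to rat brain membranes over IC50 from [³H]DADLE binding to rat brain membranes (μ sites blocked with 100 nM DAMGO). Both assays run at 25 °C in Tris-HCl pH 7.4, nine concentrations, run twice.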
With `C=CCN1C[C@H](C)N([C@H](c2ccc(C(N)=O)cc2)c2cccc(OC)c2)C[C@H]1C`, the Ratio is more than 5.5.
The same measure, in the same setting: the value for `C=CCN1C[C@H](C)N([C@@H](c2ccc(C(=O)N(C)C)cc2)c2cccc(OC)c2)C[C@H]1C` was more than 11; that for `C=CCN1C[C@H](C)N([C@@H](c2ccc(C(N)=O)cc2)c2cccc(OC)c2)C[C@H]1C` was more than 6.4.
`C=CCN1C[C@H](C)N([C@@H](c2ccc(C(=O)N(C(C)C)C(C)C)cc2)c2cccc(OC)c2)C[C@H]1C`: the Ratio is more than 7.3.
Same read-out and setting: the value for `C=CCN1C[C@H](C)N([C@@H](c2ccc(C(=O)N3CCCCC3)cc2)c2cccc(OC)c2)C[C@H]1C` was more than 5.5.
On the same count and under the same terms, the value for `C=CCN1C[C@H](C)N([C@@H](c2ccc(C(=O)N(CCCC)CCCC)cc2)c2cccc(OC)c2)C[C@H]1C` was more than 5.5; that for `C=CCN1C[C@H](C)N([C@@H](c2ccc(C(=O)NCC)cc2)c2cccc(OC)c2)C[C@H]1C` was 4.9; that for `C=CCN1C[C@H](C)N([C@H](c2ccc(C(=O)N(CCCC)CCCC)cc2)c2cccc(OC)c2)C[C@H]1C` was more than 71.
Still for that read-out and setting: as for `C=CCN1C[C@H](C)N([C@@H](c2ccc(C(=O)N3CCCCCC3)cc2)c2cccc(OC)c2)C[C@H]1C`, the figure is more than 20; as for `C=CCN1C[C@H](C)N([C@H](c2ccc(C(=O)NC(C)(C)C)cc2)c2cccc(OC)c2)C[C@H]1C`, more than 8.9; as for `C=CCN1C[C@H](C)N([C@@H](c2ccc(C(=O)N(CCC)CCC)cc2)c2cccc(OC)c2)C[C@H]1C`, 28.
